pIC50: −log10 of the molar value. Calls of active or inactive are those of the source. The calls are words filed in the database; no cut-off is given here.

For assay [1], the system named is Caco-2. In words: Upregulation of PKCdelta protein expression in human Caco-2 cells at 1 ug/ml incubated for 48 hrs by Western blot analysis. It counts as functional, cell-based. The settings on record: dose 1.0 µg/ml. The method in brief:
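Caco-2 cells, 0.25 × 10^6 per well, seeded 48 h before treatment; DMSO vehicle control. Optional 15 min pretreatment with 0.2 µM Gö6976. Cells lysed on ice after 48 h in pH 7.4 Tris/NaCl/Triton/EDTA buffer with protease and phosphatase inhibitors. 30 µg protein run on 4–15% SDS-PAGE, blotted to nitrocellulose, ECL detection. pSer664 and total PKCδ probed, ratio quantified, actin as loading control; one experiment.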

Assay [2] has as its system Colorectal epithelial cell. Nature of the assay: Cytostatic activity against human Colorectal epithelial cells isolated from left colon of patient with sigmoido-vaginal fistula for diverticulitis cultured as organoids at 1 ug/ml incubated for 48 hrs by CellTiter-Glo luminescence assay. It counts as functional, cell-based. The settings on record: dose 1.0 µg/ml. The method, boiled down: (§1)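 Primary colonic epithelial cells (3 control and 2 CRC patients) were expanded as organoids or spheroids in Matrigel with EGF/noggin/Wnt3a/R-spondin medium. Single cells were seeded at 2500/well and allowed 48 h to form colonoids, then exposed for 48 h at 0.01, 0.1 or 1 µg/mL, with 5FdU at 1 µg/mL as positive control. Viability was read by CellTiter-Glo luminescence versus DMSO or medium control.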

Assay [3] concerns Colorectal epithelial cell. In words: Cytostatic activity against human Colorectal epithelial cells isolated from left colon of patient with recurrent diverticulitis cultured as organoids at 1 ug/ml incubated for 48 hrs by CellTiter-Glo luminescence assay. The settings on record: dose 1.0 µg/ml. It counts as functional, cell-based. The method, boiled down:
as §1

The test system of assay [4] is Colorectal epithelial cell. Nature of the assay: Cytostatic activity against human Colorectal epithelial cells isolated from patient with fistulized sigmoiditis cultured as organoids at 1 ug/ml incubated for 48 hrs by CellTiter-Glo luminescence assay. The settings on record: dose 1.0 µg/ml. It counts as functional, cell-based. The method in brief: as §1
Assay [5] deals with Colorectal epithelial cell. Nature of the assay: Cytostatic activity against human Colorectal epithelial cells isolated from patient with well-differentiated colonic adenocarcinoma cultured as organoids at 1 ug/ml incubated for 48 hrs by CellTiter-Glo luminescence assay. It counts as functional, cell-based. The settings on record: dose 1.0 µg/ml. The method, boiled down: as §1

Assay [6] concerns Colorectal epithelial cell. In words: Cytostatic activity against human Colorectal epithelial cells isolated from patient with well-differentiated colonic adenocarcinoma and undergone nine courses of chemotherapy cultured as organoids at 1 ug/ml incubated for 48 hrs by CellTiter-Glo luminescence assay. It counts as functional, cell-based. The note with it: dose 1.0 µg/ml. The method in brief: as §1

For assay [7], the system named is Caco-2. In words: Cytotoxicity against human Caco-2 cells assessed as cell death. It counts as functional, cell-based.
Assay [8] concerns Caco-2. Nature of the assay: Cytostatic activity against human Caco-2 cells assessed as inhibition of cell growth at 1 ug/ml incubated for 48 hrs by MTS assay relative to control. In kind it is functional. The method, boiled down: (§2)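 Caco-2 cells were seeded at 40 000/well 48 h before dosing. Compound was diluted from a 10 mg/mL DMSO stock into medium (0.125, 0.5 or 1 µg/mL final; DMSO ≤0.01%) and added in triplicate for 48 h. Viability was read by MTS absorbance at 490 nm and expressed relative to the DMSO control.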

In another assay the test system is Zika virus. In words: Antiviral activity against ZIKV expressing GFP reporter gene measured 24 hrs post infection. In kind it is functional, organism-based. The method in brief: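 Cells in 96-well plates were exposed to serial concentrations starting at 50 µg/mL and infected with GFP-reporter Zika virus at MOI 1. At 24 h post-infection, cells were fixed in 3.7% PFA and GFP-positive cells were counted by flow cytometry.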

A further assay concerns SARS-CoV-2. Nature of the assay: Antiviral activity against SARS-CoV-2 assessed as reduction in progeny production measured 24 hrs post infection by PFU assay. It counts as functional, organism-based. The settings on record: Severe acute respiratory syndrome coronavirus 2, 24 h.
The test system of assay [9] is Caco-2. Nature of the assay: Cytostatic activity against human Caco-2 cells assessed as inhibition of cell growth at 1 ug/ml incubated for 48 hrs by MTS assay. In kind it is functional, cell-based. The note with it: dose 1.0 µg/ml. The method in brief:
as §2

`Cn1c2ccccc2c2c3c(c4c5ccccc5n(CCC#N)c4c21)CNC3=O`: the outcome in the assay on Caco-2 [1] was Active.

On to `O=c1[nH]c(=O)n([C@H]2C[C@H](O)[C@@H](CO)O2)cc1F`, for which the outcome in [2], in assay [3], in assay [4], in assay [5] and in assay [6] was inactive.

Consider `C=C(C)[C@]12C[C@@H](C)[C@@]34O[C@](/C=C/C=C\C(=O)CCCCCCCC)(O[C@@H]1[C@@H]3[C@@H]1O[C@]1(CO)[C@@H](O)[C@]1(O)C(=O)C(C)=C[C@H]14)O2`, for which the outcome with Caco-2 [7] was inactive. Further, the inhibition at 1 µg/mL with Caco-2 [8] was roughly 25%.

Consider `C=C(C)[C@]12C[C@@H](C)[C@@]34O[C@](/C=C/C=C/C(=O)CCCCCCCC)(O[C@@H]1[C@@H]3[C@@H]1O[C@]1(CO)[C@@H](O)[C@]1(O)C(=O)C(C)=C[C@H]14)O2`, for which the outcome in the assay with Caco-2 [7] was inactive. Also, in the assay with Caco-2 [8], the inhibition at 1 µg/mL was roughly 25%. Moreover, the negative logarithm of the IC50 (pIC50) with Zika virus is less than 4.30; with SARS-CoV-2, 4.30.

For the compound `C=C(C)[C@]12C[C@@H](C)[C@@]34O[C@](/C=C/C=C/[C@H](O)CCCCCCCC)(O[C@@H]1[C@@H]3[C@@H]1O[C@]1(CO)[C@@H](O)[C@]1(O)C(=O)C(C)=C[C@H]14)O2`, in the assay on Caco-2 [7], the outcome was inactive. In addition, in the assay on Caco-2 [8], the inhibition at 1 µg/mL is roughly 25%.

As to `C=C(C)[C@]1(O)C[C@@H](C)[C@]2(O)[C@H]([C@H]1O)[C@@H]1O[C@]1(COC(=O)CCCCCCCCCC(C)/C=C/CCCCC)[C@@H](O)[C@]1(O)C(=O)C(C)=C[C@H]12` (stereo not given in full), the result in the assay on Caco-2 [7] and in the assay on Caco-2 [9] was inactive. The pIC50 in the assay with Zika virus is less than 4.30; in the assay on SARS-CoV-2 it was 4.47.

On to `C=C(C)[C@]12C[C@@H](C)[C@@]34O[C@](/C=C/[C@H](O)[C@@H](O)CCCCCCCCC)(O[C@@H]1[C@@H]3[C@@H]1O[C@]1(CO)[C@@H](O)[C@]1(O)C(=O)C(C)=C[C@H]14)O2`, for which the outcome in the assay on Caco-2 [7] was inactive. Also, the result in the assay on Caco-2 [9] was Active.
